An excerpt weighted towards active compounds, which were near 1.6% of everything screened.
LEDGF integ inh = blocks HIV-1 LEDGF/p75-dependent DNA integration; inhibition, % at 3.7 µM; TR-FRET IN-LEDGF/p75 DNA integration, Eu/Cy5; 370,000 compounds, 0.64% hits;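 active = inhibition above the screen-wide mean plus 3 SD, cut at about 13% in these data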;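 also: signal is the Cy5 over europium emission ratio at 671 and 618 nm; 0% = plate median of compound wells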
TDP2 inh = TDP2 (human) inhibition, absorbance primary screen. 370,000 compounds, 0.34% hits. recombinant TDP2, T5PNP hydrolysis, p-nitrophenol absorbance 415 nm. AID 720702. O95551. inhibition, % at 12.8 µM;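 active = inhibition above the mean of all tested compounds plus 3 SD, set per campaign, cut at about 25% in these data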;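 also: 0% = DMSO with enzyme and 100% = buffer with substrate but no TDP2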
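Assay system: recombinant human TDP2 / Reagent: T5PNP substrate at 5 mM, a TopII-DNA adduct mimic / Measured by: epi absorbance from released p-nitrophenol / Evaluation: % inhibition relative to enzyme-containing and enzyme-free wells / Control set: enzyme-free and DMSO wells / Replicates: each compound tested once, singlicate / Schedule: enzyme reaction with compound for 2 h at 37 °C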
MBD2 inh = MBD2-methylated oligo binding inhibition | Q9UBB5 | TR-FRET, MBD2 binding to methylated oligonucleotide | inhibition, % at 4.4 µM | 370,000 compounds, 0.31% hits; in the data active = inhibition above about 13%
UHRF1 MBD2 ctr = human UHRF1 methylated DNA binding inhibitors. UHRF1 binding to methylated oligo, TR-FRET. inhibition, % at 4.4 µM. 370,000 compounds, 0.75% hits. AID 687016; in the data active = inhibition above about 21%;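 also: UHRF1 SRA domain binding a hemimethylated CpG hairpin DNA probe; 0% = median of test compound wells and 100% = reference inhibitor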
Target sequence (Q96T88 whole entry, looked up, the tested form may be a part): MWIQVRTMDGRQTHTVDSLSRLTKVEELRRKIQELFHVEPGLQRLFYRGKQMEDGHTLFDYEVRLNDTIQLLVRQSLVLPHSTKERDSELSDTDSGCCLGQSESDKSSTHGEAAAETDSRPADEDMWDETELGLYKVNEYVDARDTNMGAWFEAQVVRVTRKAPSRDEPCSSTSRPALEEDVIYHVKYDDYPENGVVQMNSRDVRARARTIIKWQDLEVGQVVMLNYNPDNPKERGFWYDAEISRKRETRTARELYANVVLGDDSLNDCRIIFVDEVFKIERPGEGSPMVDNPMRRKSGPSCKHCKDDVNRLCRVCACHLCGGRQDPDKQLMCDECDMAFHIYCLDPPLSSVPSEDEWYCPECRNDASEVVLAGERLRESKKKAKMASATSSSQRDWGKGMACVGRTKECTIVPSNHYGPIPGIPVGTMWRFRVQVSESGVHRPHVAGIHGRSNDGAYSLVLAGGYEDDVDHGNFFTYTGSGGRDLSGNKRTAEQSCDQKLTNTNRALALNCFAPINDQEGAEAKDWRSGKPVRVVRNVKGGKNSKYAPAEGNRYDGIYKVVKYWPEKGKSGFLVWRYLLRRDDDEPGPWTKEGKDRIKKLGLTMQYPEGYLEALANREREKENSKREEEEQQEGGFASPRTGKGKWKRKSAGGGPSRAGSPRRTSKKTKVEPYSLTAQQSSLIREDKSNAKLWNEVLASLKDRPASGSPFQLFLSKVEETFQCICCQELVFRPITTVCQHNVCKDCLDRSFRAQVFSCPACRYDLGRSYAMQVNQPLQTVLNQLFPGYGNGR
An asterisk follows results filed as active.

SMILES | LEDGF integ inh | TDP2 inh | MBD2 inh | UHRF1 MBD2 ctr
COc1ccc(C(=O)c2[nH]c(N)c(C(=O)c3c[nH]c4ccccc34)c2-c2ccc(OC)cc2)cc1 | 4.5 | -9.2 | -0.1 | -6.1
O=P(c1ccccc1)(c1ccccc1)c1cc(S(=O)(=O)O)ccc1O | 2.4 | 5.9 | 6.2 | 27.1*
COc1ccc2nc3cccc(OC)c3nc2c1 | -12.1 | 1.5 | -6.6 | -9.1
COCc1c(C(N)=O)nnn1-c1nonc1N | 3.9 | -5.6 | 1.3 | 31.7*
CC1CCN(C(=S)c2ccc3c(c2)OCO3)CC1 | 2.4 | -9.3 | 0.4 | 60.8*
CCOC(=O)c1c(C)oc2c1c(C=NCc1ccccn1)c(O)c1ccccc12 | 16.5* | 30.3* | -6.3 | 7.4
CC1CCCCN1C(=O)Cc1ccc(Cl)cc1 (stereo not given) | -1.3 | -7.2 | 4.6 | 2.3
Cc1ccc(N2CC(C(=O)OCC(=O)Nc3cccc(Cl)c3C)CC2=O)cc1 (stereo not given) | -1.5 | 9.8 | 4.6 | 89.8*
COc1ccc(C)cc1S(=O)(=O)N(CC(=O)Nc1cccc([N+](=O)[O-])c1)c1ccccc1 | -4.6 | -7.4 | 3.5 | 31.5*
COc1ccc(/C=C/C(=O)NCC(=O)N2CCC(N(C)CCN3CCOCC3)CC2)cc1OC | -1.0 | -5.4 | 2.8 | 22.1*
CCCc1nc2c(C)cc(Br)cn2c1Cc1ccccc1OC | 0.5 | -5.2 | 9.1 | 21.7*
CC(C)C[C@@H](CNCC(=O)[C@H](Cc1c[nH]c2ccccc12)NC(=O)c1[nH]cnc1C(=O)N[C@@H](C)CN)NC(=O)c1nc[nH]c1C(=O)N[C@@H](Cc1ccccc1)C(=O)O | -0.6 | 15.8 | 12.0 | 21.3*
CCC(=O)Nc1nnc(S(=O)(=O)N2CCCCCC2)s1 | 4.6 | -4.7 | -0.5 | -0.1
COC(=O)c1ccc(=O)c2nc3/c(=C/O)c(O)cc(=O)c3[nH]c12 | 51.8* | 2.7 | 6.5 | 21.1*
Cc1c(C(=O)OCC(=O)NCCc2ccc(S(N)(=O)=O)cc2)oc2ccccc12 | -1.0 | 4.6 | 3.1 | 37.1*
N=C1C(c2nc3ccccc3s2)=C(O)CN1NC(=O)c1ccco1 | -2.5 | 6.0 | -2.4 | 39.4*
Brc1ccc(CN2CCSCC2)cc1 | 0.3 | -7.0 | -5.5 | 2.9
Cc1ccc2c(Cl)cc(Cl)c(OCC(=O)NC3CCS(=O)(=O)C3)c2n1 (stereo not given) | 1.1 | 3.1 | -1.6 | -5.0
COC(=O)C=C1CCC2C3CCC4=CC(=O)C(Br)CC4(C)C3C(=O)CC12C (stereo not given) | 2.0 | -6.0 | 4.7 | 1.6
Fc1ccccc1CSc1nncn1NCc1cccs1 | -2.0 | 2.8 | 3.7 | -0.9
NC(=O)NCCC1=CCCCC1 | -2.2 | 10.1 | -6.0 | -2.4
COc1ccc(-c2cc(C(=O)Nc3ccc(S(=O)(=O)Nc4ncccn4)cc3)c3ccccc3n2)cc1 | -1.3 | -1.3 | 2.5 | 0.8
COc1ccc(C(=O)CSc2nnc(CNc3nc(-c4ccccc4)cs3)n2C)cc1 | 1.3 | -9.0 | 4.5 | -2.1
CSc1cccc(NC(=O)c2ccc(NC3=NC4CS(=O)(=O)CC4S3)cc2)c1 (stereo not given) | -2.9 | -2.4 | -9.3 | -1.2
Cc1ccc(S(=O)(=O)N(C)C)cc1NC(=O)COC(=O)/C=C/c1ccc(F)cc1 | 4.5 | -14.3 | -1.3 | 34.5*
SMILES | LEDGF integ inh | TDP2 inh | MBD2 inh | UHRF1 MBD2 ctr
CC(CCN1CCC(CN2C(=S)NCC2Cc2ccccc2)CC1)c1ccccc1 (stereo not given) | 2.6 | 2.1 | 11.0 | 21.3*
CCOC(=O)C1CCCN(C(=O)Cn2nc(CC)n3c(cc4sccc43)c2=O)C1 (stereo not given) | -2.1 | 0.5 | -6.4 | -1.8
O=C(O)c1ccc(-c2ccc(/C=c3/sc4nc5ccccc5n4c3=O)o2)cc1Cl | 7.9 | 16.9 | 8.0 | 39.9*
COc1ccc(-c2c(Cc3ccccc3)nc(NC(=O)c3ccccc3)n2C)cc1 | 13.2 | 7.1 | 3.4 | 0.5
COc1ccc(C2C(C(=O)N3CCN(c4ccccn4)CC3)CC(=O)N2c2ccc(OC)cc2)cc1 (stereo not given) | -0.2 | -4.3 | -0.9 | -0.1
COc1ccc(-c2cc(C(=O)Nc3ccc(S(=O)(=O)Nc4onc(C)c4C)cc3)c3ccccc3n2)cc1 | 60.2* | 4.8 | 2.7 | 2.6
O=C(NCc1ccccc1)c1ccc2nc(-c3ccco3)c(-c3ccco3)nc2c1 | 26.7* | 18.8 | -9.7 | -4.4
COc1ccc(C(=O)NC(=S)NNC(=O)c2ccc(O)cc2)cc1[N+](=O)[O-] | -1.9 | 3.0 | 1.7 | 0.1
CCCc1cc(=O)[nH]c(SCC(=O)c2cc(C)n(C3CC3)c2C)n1 | 2.9 | -3.4 | 1.2 | -1.7
CC1(C#CC[N+]2(C)CCCCC2)CCC2C(O1)c1ccccc1OC2(C)C (stereo not given) | 4.9 | 6.8 | 8.1 | 23.8*
CC(C)c1csc(CN2CCC(CO)(Cc3cccc(F)c3)CC2)n1 | -4.2 | -6.6 | 6.1 | 58.8*
CCCCN1C(=O)N(C)C2NC(=O)NC21 (stereo not given) | -2.7 | -6.3 | 3.1 | -2.2
CCOC(=O)C1(Cc2ccc(OC)cc2)CCN(C(=O)c2cc3ccccc3[nH]2)CC1 | -1.2 | -1.9 | -2.1 | -0.2
COc1ccc(Cl)cc1NC(=S)N1CCCCCC1 | 0.5 | -0.7 | 0.0 | -0.1
O=C(O)c1cccc(N2C(=O)/C(=C/c3ccc(SCc4ccc(Cl)cc4)o3)SC2=S)c1 | 60.1* | 16.7 | 40.4* | 89.2*
COc1cc(O)ccc1C=O | -3.3 | 1.1 | 2.0 | 27.4*
CC(=O)c1cccc(NC(=O)C2(c3ccccc3)CC2(Cl)Cl)c1 (stereo not given) | -0.9 | -8.3 | 3.8 | 25.2*
O=Cc1cn(CC(=O)Nc2ccc3c(c2)OCO3)c2ccccc12 | -3.6 | 4.6 | 5.6 | 35.3*
COc1ccc(CCN2CCCC(CN(C)Cc3cc(Cl)c(O)c(OC)c3)C2)cc1 (stereo not given) | 0.6 | 7.6 | -1.4 | 53.7*
CNC(=S)NNC(=O)c1ccccc1Br | 3.3 | -1.1 | -2.5 | 21.1*
COc1ccccc1CNC(=O)CN1CCN(S(=O)(=O)c2cccs2)CC1 | 6.8 | 4.1 | 3.6 | -1.8
COc1cc(C(=O)N2CCN(c3ccccc3Cl)CC2)ccc1OCC(=O)N1CCOCC1 | -5.9 | 6.3 | 2.5 | 11.9
Cc1ccsc1C=Nc1c(C)n(C)n(-c2ccccc2)c1=O | -4.5 | 11.5 | -0.6 | 8.0
CCOC(=O)c1c(/N=C/N(C)C)sc2c1CCC2 | -0.8 | -1.6 | 4.0 | 95.3*
CCCS(=O)(=O)NC(=O)C1(C)CCCN(C(=O)COCc2ccccc2)C1 (stereo not given) | 0.1 | 6.4 | -1.9 | -0.4
SMILES | LEDGF integ inh | TDP2 inh | MBD2 inh | UHRF1 MBD2 ctr
COc1ccccc1C(=O)COC(=O)c1ccc(N(C)C)cc1 | 0.7 | -3.1 | 3.1 | 99.7*
COc1ccc(C(=O)NCc2c(C)nn(Cc3ccccc3)c2C)cc1S(=O)(=O)N1CCOCC1 | 4.0 | -7.2 | 3.8 | 1.1
CS(=O)(=O)N(CC(=O)NC1CCCCCC1)Cc1ccc(Cl)cc1 | -2.5 | 1.3 | -1.2 | 48.6*
COc1ccc(NS(=O)(=O)c2cc(NC(=O)CCc3ccccc3)ccc2N2CCOCC2)cc1 | -1.2 | 5.0 | 6.0 | 30.5*
COC(=O)C1CCC(=S)N1C(=O)c1ccccc1 (stereo not given) | -0.6 | -21.7 | -3.2 | 26.8*
Cc1ccc(C)c(N2C(=N)S/C(=C\c3ccc(-c4ccccc4C(=O)O)o3)C2=O)c1 | -3.8 | -8.0 | 11.3 | 21.0*
COc1ccc(C2(c3ccc(OC)cc3)NC(=O)N(CC(=O)Nc3ccc(C(N)=O)cc3)C2=O)cc1 | 5.2 | 8.0 | 9.9 | 41.8*
CC(C)NC(=O)Cn1c(SCC(=O)NC2CCCC2)nc2ccccc21 | 1.1 | -9.3 | 4.5 | 0.6
O=C(NCC1CCCO1)C1CCN(C2CCN(C(=O)CC3CCCC3)CC2)CC1 (stereo not given) | -2.0 | -4.6 | -6.3 | 2.1

Bioassay records deposited in PubChem by The Scripps Research Institute Molecular Screening Center.
